From ChEMBL document CHEMBL2321875 (J Med Chem, 2013) come the findings set out here.

The test system of data set [1] is Danio rerio. The data set is described as follows: In vivo inhibition of porcupine in juveline stage of zebrafish assessed as inhibition of Wnt-mediated tail fin regeneration at 5 uM. The data set is classed as functional, organism-based.
Data set [2] in a line: Half life in rat plasma at 2 uM. The data set is classed as ADME, cell-free.
A short description of data set [3]: Half life in ICR/CD-1 mouse liver S9 fraction at 2 uM by LC-MS/MS analysis. The data set is classed as ADME, subcellular.
For data set [4], the target named is T1, Protein-serine O-palmitoleoyltransferase porcupine (Mus musculus, UniProt Q9JJJ7).
T1 sequence (Q9JJJ7 whole entry): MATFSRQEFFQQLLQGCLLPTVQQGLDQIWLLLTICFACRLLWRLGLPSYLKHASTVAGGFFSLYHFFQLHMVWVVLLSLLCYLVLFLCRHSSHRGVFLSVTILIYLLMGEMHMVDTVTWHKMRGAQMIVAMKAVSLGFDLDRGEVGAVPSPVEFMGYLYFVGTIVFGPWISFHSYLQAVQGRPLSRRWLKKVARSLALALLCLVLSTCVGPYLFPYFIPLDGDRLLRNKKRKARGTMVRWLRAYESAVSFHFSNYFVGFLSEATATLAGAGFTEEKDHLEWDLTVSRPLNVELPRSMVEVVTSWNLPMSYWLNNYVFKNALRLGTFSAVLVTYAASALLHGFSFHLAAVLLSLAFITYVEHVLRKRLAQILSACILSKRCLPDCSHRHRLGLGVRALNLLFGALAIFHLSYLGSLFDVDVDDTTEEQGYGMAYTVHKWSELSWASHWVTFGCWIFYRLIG
Nature of the data set: Inhibition of porcupine-mediated Wnt signalling in mouse L cells after 24 hrs by SuperTopflash reporter assay. The data set is classed as cell-based. On the technique in general: Reporter assays use an easily measured gene product as a stand-in for the process of interest.

For data set [5], the target named is T2, Protein-serine O-palmitoleoyltransferase porcupine (Homo sapiens) (UniProt Q9H237).
T2 sequence (whole entry): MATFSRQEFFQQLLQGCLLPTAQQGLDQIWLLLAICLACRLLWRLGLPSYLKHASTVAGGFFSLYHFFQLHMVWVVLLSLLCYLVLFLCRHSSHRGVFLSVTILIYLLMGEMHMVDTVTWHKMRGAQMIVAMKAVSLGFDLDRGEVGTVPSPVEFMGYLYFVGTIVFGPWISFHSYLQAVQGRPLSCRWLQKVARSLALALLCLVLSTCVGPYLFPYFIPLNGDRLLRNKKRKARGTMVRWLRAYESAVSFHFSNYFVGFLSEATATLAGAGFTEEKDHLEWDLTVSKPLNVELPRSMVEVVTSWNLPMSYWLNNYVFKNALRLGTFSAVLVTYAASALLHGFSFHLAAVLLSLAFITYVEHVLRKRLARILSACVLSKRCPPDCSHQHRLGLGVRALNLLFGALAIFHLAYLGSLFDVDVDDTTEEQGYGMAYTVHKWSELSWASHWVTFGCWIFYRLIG
The data set is described as follows: Inhibition of porcupine-mediated phosphorylation of dishevelled 2 in HEK293 cells at 2.5 uM. The data set is classed as cell-based.

A short description of data set [6]: Half life in mouse plasma at 2 uM. The data set is classed as ADME, cell-free.
The target in data set [7] is T3, Protein-serine O-palmitoleoyltransferase porcupine (Mus musculus) (UniProt Q9JJJ7).
T3 sequence (whole entry): T1 sequence (Q9JJJ7 whole entry)
Nature of the data set: Inhibition of porcupine in E11.5 mouse embryo kidney assessed as inhibition of Wnt-mediated branching morphogenesis at 10 to 50 nM measured every 24 hrs by fluorescent stereoscopic analysis relative to control. The essentials:
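Kidneys from E11.5 Hoxb7Cre;RosaTomato mouse embryos were cultured at the air/media interface in media containing 1 nM to 1 μM compound, with DMSO controls. Media was replaced and fluorescent stereoscope images were taken every 24 h. The read-out was the fold increase in ureteric bud tip number from 0 to 48 h, compared by Student t test.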

The subject of data set [8] is Danio rerio. Nature of the data set: In vivo inhibition of porcupine in zebrafish embryos assessed as inhibition of Wnt/beta-casein-mediated posterior axis formation at 1 to 5 uM applied in aquarium water by mCherry-based reporter gene assay. The data set is classed as functional, organism-based. The following applies: in the assay text read “beta-catenin” for “beta-casein”. A digest of the protocol: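 Zebrafish embryos carrying an mCherry-based Wnt/β-catenin signaling reporter were exposed to increasing concentrations of compound in the aquarium water. Whole-animal fluorescence intensity was quantified, and posterior axis formation was scored.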

SMILES strings stand for the structures. The source made the active and inactive calls. No cut-off for these calls is given here.

Turning to `O=C(CSc1nc2c(c(=O)n1-c1ccccc1)SCC2)Nc1ccc(-c2ccccc2)cn1`, the inhibition entry (in the data set on Danio rerio [1]; in data set [5]; in data set [7]; in the data set on Danio rerio [8]) was “Active” each time. Moreover, the figures for the half-life at 2 µM in data set [2], in data set [3] and in data set [6] were 190 min, 26 min and 2 min, respectively. For the same compound, in data set [4], the EC50 (commonly the concentration that produces a half-maximal response) amounted to 0.5 nM.
